Calls of active or inactive are those of the source.
Legend:
Mus musculus [1] = assay: Analgesic activity in Swiss CD mouse at 100 mg/kg, ip measured 0.5 hr post treatment by hot-plate method relative to control; format: functional; details: route intraperitoneal
How it was run: (§1)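 Male mice, about 20 g, dosed ip in saline. Each mouse was dropped into a glass cylinder on an aluminium plate held at 57 °C. Latency to the first flick of a hind foot was timed at 0.5 and 2 h post-dose, with a 10-s cutoff. At least ten mice per dose. Percent control = mean latency ÷ mean control latency × 100; 200% was the lower bound of activity.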

Mus musculus [2] = assay: Analgesic activity in Swiss CD mouse at 100 mg/kg, ip measured 2 hrs post treatment by hot-plate method relative to control; format: functional; details: route intraperitoneal; how it was run: as §1
Mus musculus [3] = assay: Analgesic activity in Swiss CD mouse assessed as elevation of response latency at 100 mg/kg, ip measured 0.5 hr post treatment by tail flick method relative to control; format: functional; details: route intraperitoneal
How it was run: (§2)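 Male mice, about 20 g, dosed ip in saline (solution or suspension). High-intensity heat was focused on the tail, and latency to a sudden tail flick was timed, with a 10-s cutoff. Tests ran at 0.5 and 2 h post-dose, with at least ten mice per dose. Percent control = mean latency ÷ mean control latency × 100; 200% was the lower bound of activity.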

Mus musculus [4] = assay: Analgesic activity in Swiss CD mouse assessed as elevation of response latency at 100 mg/kg, ip measured 2 hrs post treatment by tail flick method relative to control; format: functional; details: route intraperitoneal; how it was run: as §2
Canis familiaris = species on record: Canis familiaris; assay: Analgesic activity in dog assessed as increase in response threshold by radiant heat method; format: functional, organism-based; details: Canis lupus familiaris
How it was run: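 Male mongrel dogs (9-12 kg) given drug sc or orally; radiant heat threshold read as reflex fasciculations of the back muscles. Tested at 0.5 and 2 h after dosing, with the end point expressed as percent of control latency.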

Mus musculus [5] = assay: Analgesic activity in ip dosed Swiss CD mouse by hot-plate method relative to control in presence of naloxone; format: functional, organism-based
Mus musculus [6] = assay: Analgesic activity in ip dosed Swiss CD mouse by tail flick method relative to control in presence of naloxone; format: functional, organism-based
Mus musculus [7] = species on record: Mus musculus; assay: Toxicity in Swiss CD mouse assessed as Straub tail symptom; format: organism-based; details: in vivo
Rattus norvegicus [8] = species on record: Rattus norvegicus; assay: Toxicity in Sprague-Dawley CD rat assessed as Straub tail symptom; format: organism-based; details: in vivo
Mus musculus [9] = assay: Analgesic activity in Swiss CD mouse at 32 mg/kg, ip measured 0.5 hr post treatment by hot-plate method relative to control; format: functional; details: route intraperitoneal; how it was run: as §1
Mus musculus [10] = assay: Analgesic activity in Swiss CD mouse at 32 mg/kg, ip measured 2 hrs post treatment by hot-plate method relative to control; format: functional; details: route intraperitoneal; how it was run: as §1
Mus musculus [11] = assay: Analgesic activity in Swiss CD mouse assessed as elevation of response latency at 32 mg/kg, ip measured 0.5 hr post treatment by tail flick method relative to control; format: functional; details: route intraperitoneal; how it was run: as §2
Mus musculus [12] = assay: Analgesic activity in Swiss CD mouse assessed as elevation of response latency at 32 mg/kg, ip measured 2 hrs post treatment by tail flick method relative to control; format: functional; details: route intraperitoneal; how it was run: as §2
[13] = Toxicity in ip dosed Swiss CD mouse measured 0.5 to 2 hrs post treatment; format: organism-based; details: in vivo
Rattus norvegicus [14] = assay: Neuroleptic activity in ip dosed Sprague-Dawley CD rat assessed as reversal of amphetamine-induced stereotypy compound administered 1hr prior challenge; format: functional
How it was run: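 Rats dosed ip, then given amphetamine sulfate 5 mg/kg 1 h later. The ED50 is the dose that reverses the amphetamine-induced stereotypy.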

Rattus norvegicus [15] = assay: Neuroleptic activity in decarboxylase-inhibited Sprague-Dawley CD rat brain assessed as increase in DOPA accumulation at 0.01 mmol/kg relative to control; format: functional; design: scale not given: the % may be the effect or the level left
Rattus norvegicus [16] = assay: Analgesic activity in Sprague-Dawley CD rat at 32 mg/kg, ip measured 0.5 to 2 hrs post treatment by flinch-jump method relative to control; format: functional, organism-based; design: dose 32 mg/kg
How it was run: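 Male rats, 200-300 g, dosed ip (saline solution or suspension). A single rising series of 1-s foot shocks was given just before and at 0.5 and 2 h after dosing. The minimum shock intensity (mA) evoking each behaviour was recorded. No response at the 2.2-mA level counted as activity. At least five rats per dose.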

Structure (SMILES) | Activity (Mus musculus [1]) [%] | Activity (Mus musculus [2]) [%] | Activity (Mus musculus [3]) [%] | Activity (Mus musculus [4]) [%] | also measured
COc1ccc(Cl)c2c1CCC(CN1CCN(CCO)CC1)=C2 | 249 | 236 | 187 | 191 | 
COc1ccc(Cl)c2c1CCC(CN1CCC(C(N)=O)CC1)=C2.O | 314 | 329 | 274 | 132 | Activity (Canis familiaris): inactive; Activity (Mus musculus [5]): inactive; Activity (Mus musculus [6]): inactive; Activity (Mus musculus [7]): Non-toxic; Activity (Rattus norvegicus [8]): Non-toxic
CNC(=O)C1CCN(CC2=Cc3c(Cl)ccc(OC)c3CC2)CC1.Cl.O | 221 | 167 | 208 | 166 | 
COc1ccc(F)c2c1CCC(CN1CCCC1)=C2.Cl |  |  |  |  | Activity (Mus musculus [9]): 183%; Activity (Mus musculus [10]): 149%; Activity (Mus musculus [11]): 170%; Activity (Mus musculus [12]): 141%; LD50 [13]: 32 mg/kg
COc1ccc(Cl)c2c1CCC(CN1CCC(O)(c3ccccc3)CC1)=C2.Cl | 249 | 175 | 196 | 158 | 
COc1ccc(Cl)c2c1CCC(CN1CCC3(CC1)C(=O)NCN3c1ccccc1)=C2 |  |  |  |  | ED50 (Rattus norvegicus [14]): 1 mg/kg; Activity (Rattus norvegicus [15]): 154%
CCC(=O)O[C@](Cc1ccccc1)(c1ccccc1)[C@H](C)CN(C)C [PROPOXYPHENE] | 139 | 138 | 169 | 146 | 
CCOC(=O)N1CCN(CC2=Cc3c(Cl)ccc(OC)c3CC2)CC1.Cl | 274 | 233 | 223 | 199 | 
COc1ccc(Cl)c2c1CCC(CN1CCN(C)CC1)=C2 | 274 | 218 | 198 | 137 | 
COc1ccc(Cl)c2c1CCC(CN1CCC(C)CC1)=C2.Cl |  |  |  |  | Activity (Mus musculus [9]): 158%; Activity (Mus musculus [10]): 135%; Activity (Mus musculus [11]): 128%; Activity (Mus musculus [12]): 115%; LD50 [13]: 32 mg/kg
COc1ccc(Cl)c2c1CCC(CN1CCC(C(=O)N3CCCCC3)CC1)=C2.Cl.O | 170 | 124 | 235 | 149 | 
C=CCNCC1=Cc2c(Cl)ccc(OC)c2CC1.Cl | 158 | 115 | 131 | 108 | 
COc1cc2c(cc1OC)CCC(CN1CCCC1)=C2.Cl | 173 | 135 | 101 | 95 | 
COc1ccc(Cl)c2c1CCC(CN1CCC(O)(c3ccc(Cl)cc3)CC1)=C2.O=S(=O)(O)O | 177 | 102 | 162 | 123 | 
COc1ccc(Cl)c2c1CCC(CNCC1CC1)=C2.Cl | 224 | 171 | 203 | 162 | 
COc1ccc(N2CCN(CC3=Cc4c(Cl)ccc(OC)c4CC3)CC2)cc1 | 129 | 120 | 131 | 123 | 
COc1ccc(Cl)c2c1CCC(CN1CCN(S(N)(=O)=O)CC1)=C2.Cl | 123 | 109 | 104 | 88 | 
COc1ccc(Cl)c2c1CCC(CN1CCN(c3ccc(Cl)cc3)CC1)=C2 | 202 | 160 | 184 | 159 | 
COc1ccc(C)c2c1CCC(CN1CCCC1)=C2.Cl |  |  |  |  | Activity (Mus musculus [9]): 177%; Activity (Mus musculus [10]): 145%; Activity (Mus musculus [11]): 177%; Activity (Mus musculus [12]): 135%; LD50 [13]: 32 mg/kg
COc1ccc(Cl)c2c1CCC(CN1CCCCC1)=C2.Cl | 155 | 127 | 212 | 167 | 

Structure (SMILES) | Activity (Mus musculus [1]) [%] | Activity (Mus musculus [2]) [%] | Activity (Mus musculus [3]) [%] | Activity (Mus musculus [4]) [%] | also measured
COc1ccc(Cl)c2c1CCC(CN1CCC(O)CC1)=C2.Cl | 174 | 142 | 239 | 180 | 
COc1ccc(Cl)c2c1CCC(CN1CCC(C(=O)N3CCOCC3)CC1)=C2.Cl | 107 | 95 | 162 | 133 | 
CCC(=O)OC1CCN(CC2=Cc3c(Cl)ccc(OC)c3CC2)CC1.Cl | 95 | 101 | 237 | 179 | 
COc1ccc2c(c1)CCC(CN1CCCC1)=C2.Cl | 96 | 103 | 92 | 92 | 
COc1ccc2c(c1)C=C(CN1CCCC1)CC2 | 114 | 98 | 149 | 129 | 
CCN(CC)C(=O)C1CCCN(CC2=Cc3c(Cl)ccc(OC)c3CC2)C1.Cl.O (stereo unspecified) | 107 | 175 | 250 | 214 | Activity (Rattus norvegicus [16]): inactive
COc1ccc(Cl)c2c1CCC(CN1CCC(OC(C)=O)(c3ccccc3)CC1)=C2.Cl.O |  |  |  |  | Activity (Mus musculus [9]): 315%; Activity (Mus musculus [10]): 345%; Activity (Mus musculus [11]): 317%; Activity (Mus musculus [12]): 320%; Activity (Mus musculus [5]): inactive; Activity (Mus musculus [6]): inactive; LD50 [13]: 32 mg/kg; Activity (Mus musculus [7]): Toxic; Activity (Rattus norvegicus [8]): Toxic
COc1ccc(Cl)c2c1CCC(CN1CCC(C(C)=O)(c3ccccc3)CC1)=C2.Cl | 143 | 124 | 134 | 122 | 
COc1ccc(Cl)c2c1CCC(CN1CCCC(C(N)=O)C1)=C2.Cl (stereo unspecified) | 197 | 170 | 91 | 106 | Activity (Rattus norvegicus [16]): inactive
COc1ccc(Cl)c2c1CCC(CN1CCN(c3cccc(C(F)(F)F)c3)CC1)=C2.O | 167 | 149 | 119 | 118 | 
Br.COc1cccc2c1CCC(CN1CCCC1)=C2 |  |  |  |  | Activity (Mus musculus [9]): 129%; Activity (Mus musculus [10]): 103%; Activity (Mus musculus [11]): 80%; Activity (Mus musculus [12]): 90%; LD50 [13]: 32 mg/kg
C=CCN1CCN(CC2=Cc3c(Cl)ccc(OC)c3CC2)CC1.Cl | 164 | 127 | 159 | 137 | 
COc1ccc(Cl)c2c1CCC(CN1CCC(C(=O)NC3CCCCC3)CC1)=C2 | 107 | 95 | 219 | 154 | 
CNCC1=Cc2c(Cl)ccc(OC)c2CC1.Cl |  |  |  |  | Activity (Mus musculus [9]): 139%; Activity (Mus musculus [10]): 120%; Activity (Mus musculus [11]): 163%; Activity (Mus musculus [12]): 127%; LD50 [13]: 32 mg/kg
CN1CCN(CC/C=C2/c3ccccc3Sc3ccc(S(=O)(=O)N(C)C)cc32)CC1 [THIOTHIXENE] |  |  |  |  | ED50 (Rattus norvegicus [14]): 0.32 mg/kg
COc1ccc(Cl)c2c1CCC(CN1CCC(c3ccccc3)CC1)=C2.O | 233 | 171 | 109 | 106 | 
Cc1cc(C)c2c(c1)C=C(CN1CCCC1)CC2.Cl |  |  |  |  | Activity (Mus musculus [9]): 126%; Activity (Mus musculus [10]): 120%; Activity (Mus musculus [11]): 124%; Activity (Mus musculus [12]): 126%; LD50 [13]: 32 mg/kg
COc1ccc(Cl)c2c1CCC(CN1CCC(C(=O)N3CCCC3)CC1)=C2.Cl.O | 213 | 155 | 262 | 172 | Activity (Rattus norvegicus [15]): 332%
COc1ccc(OC)c2c1C=C(CN1CCCC1)CC2.Cl |  |  |  |  | Activity (Mus musculus [9]): 177%; Activity (Mus musculus [10]): 132%; Activity (Mus musculus [11]): 111%; Activity (Mus musculus [12]): 99%; LD50 [13]: 32 mg/kg

Reference: ChEMBL document CHEMBL3243935, “Analgesic and tranquilizing activity of 5,8-disubstituted 2-aminomethyl-3,4-dihydronaphthalenes” (J Med Chem, 1978)
